Source: PubChem BioAssay (Sanford-Burnham Center for Chemical Genomics)
In the library only some 2.3% were active in any assay of this set; here they are far more common.
MT1-MMP act inh: blocks activation of human MT1-MMP; HT1080 RFP-PRO-GFP cells, GFP/RFP ratio fluorescence, overnight; percent of plate control window, DMSO zero; P50281; GFP/RFP ratio change, % at 20 µM; actives 0.061% (n = 360,000); AID 651647;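 active means GFP/RFP ratio change of at least 30% with cell ATP level not reduced by more than half and red fluorescence within 50% of control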
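Assay system: HT1080 RFP-PRO-GFP cells | Dosing: 20 µM single dose, 1% DMSO | Incubation: Cells overnight before dosing, compound overnight, 37 °C, 5% CO2 | Evaluation: GFP/RFP fluorescence ratio | Control set: DMSO-only wells and HT1080 RFP-L50D-GFP cell wells as references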
MPTP inh: blocks calcium-induced mitochondrial swelling | inhibition, % at 10 µM | isolated mouse mitochondria, Ca2+ swelling absorbance, 30 min | actives 1.4% (n = 360,000);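 active means inhibition of 50% or more, scaled per plate between neutral and stimulator controls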
ATG4B inh: ATG4B (human) cysteine protease inhibition; AID 504462; actives 0.51% (n = 340,000); ATG4B cleavage of LC3-PLA2, NBD-HPC fluorescence, 1 h; inhibition, % at 8.33 µM; Q9Y4P1; in the data active means inhibition above about 40%
Target sequence (Q9Y4P1 whole entry, looked up): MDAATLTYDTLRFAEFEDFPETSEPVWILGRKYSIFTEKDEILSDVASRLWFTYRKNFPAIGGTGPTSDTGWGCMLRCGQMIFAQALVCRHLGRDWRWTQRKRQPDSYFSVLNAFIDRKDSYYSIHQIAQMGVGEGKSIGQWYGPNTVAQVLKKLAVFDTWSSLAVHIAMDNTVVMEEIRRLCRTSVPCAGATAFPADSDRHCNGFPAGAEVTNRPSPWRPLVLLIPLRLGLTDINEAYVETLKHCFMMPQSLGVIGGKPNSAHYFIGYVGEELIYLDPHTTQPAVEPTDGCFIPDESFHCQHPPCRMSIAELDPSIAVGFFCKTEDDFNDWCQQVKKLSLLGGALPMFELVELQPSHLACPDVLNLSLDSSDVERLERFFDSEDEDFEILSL
SKN-1 block: inhibitors of C. elegans SKN-1; inhibition, % at 21.8 µM; AID 624304; actives 0.49% (n = 360,000); C. elegans VP596 Pgst-4::GFP/RFP ratio, acrylamide-induced, 24 h;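 active means interference check ratio from 0.5 to 1.5 plus GFP to RFP signal ratio inhibition reaching or exceeding a fixed threshold, cut at about 30% in these data, passing the limit was not always enough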
ATG4B confirm: confirmation of human ATG4B inhibitors; shares compounds with ATG4B inh; inhibition, % at 8.33 µM; actives 92% (n = 320); AID 504757; ATG4B protease fluorescent substrate cleavage assay; in the data active means inhibition above about 39%
PLA2 counter: inhibits human PLA2, flagging false ATG4B inhibitors; inhibition, % at 8.33 µM; actives 66% (n = 1,600); AID 588402; purified PLA2, NBD-C6-HPC fluorescence, 45 min; shares compounds with ATG4B inh; in the data active means inhibition above about 50%
Target sequence (P04054 whole entry, looked up): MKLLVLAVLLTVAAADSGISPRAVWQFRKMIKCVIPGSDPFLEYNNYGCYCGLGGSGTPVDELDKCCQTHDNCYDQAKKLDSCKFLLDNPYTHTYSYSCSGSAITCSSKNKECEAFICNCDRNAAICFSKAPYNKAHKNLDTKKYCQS
Numbers stand for hits; 0 = inactive; - = no result given.

SMILES	MT1-MMP act inh	MPTP inh	ATG4B inh	SKN-1 block	PLA2 counter	others
N#Cc1cccc(NC(=O)CNc2cccc(S(=O)(=O)N3CCCCC3)c2)c1	0	0	0	0	-
CCOc1ccc(NC(=S)Nc2ccc(F)cc2)cc1	0	0	0	0	-
O=C(O)COn1c(-c2ccc(Cl)cc2)nc2ccc(Cl)cc21	0	0	0	0	-
Cc1cccc(OC(C)C(=O)Nc2nc(-c3ccncc3)cs2)c1 (stereo not drawn)	0	0	0	0	-
COc1ccc(CN2CCN(C3CCC3)CC2CCO)cc1C (stereo not drawn)	0	0	0	0	-
Cc1ccc(S(=O)(=O)Oc2ccc(C(c3c(C)[nH][nH]c3=O)c3c(C)[nH][nH]c3=O)cc2)cc1	0	0	70	0	68
COc1ccc(C2=NNC(c3cccs3)=Nc3ccc(OC)cc32)cc1	0	0	55	0	60
Cc1ccc(Cn2cnc3ccccc32)cc1C	0	0	0	0	-
O=C(NCCC1=CCCCC1)C1CCN(S(=O)(=O)c2ccccc2C(F)(F)F)CC1	0	0	0	0	-
Cc1ccc(NC(=O)CSc2nnc(Cc3csc(C)n3)o2)cc1	0	0	0	0	-
CN(C)S(=O)(=O)c1ccc2[nH]cc(/C=C/c3nc4ccccc4c(=O)n3-c3ccccc3)c2c1	0	0	42	0	0	ATG4B confirm=105
COc1cc2c(cc1NC(=O)COC(=O)[C@@H](NS(=O)(=O)c1ccccc1)C(C)C)oc1ccccc12	0	0	76	0	83
CCOC(=O)c1cnc(SCc2cccc(C)c2)nc1N	0	0	0	0	-
O=C1NC(=O)/C(=C/c2ccccc2OCc2ccccc2)S1	0	0	46	0	53
CCN(Cc1ccc2c(c1)OCO2)C(=O)CSc1nc(C)nc2sc(C)c(C)c12	0	0	58	0	75
Cc1ccc2nc(-c3ccc(NC(=S)NCCC(C)C)cc3)sc2c1	0	0	0	0	-
Cc1cccn2c(=O)c(/C=C(\C#N)C(=O)NCc3ccco3)c(N3CCCCC3)nc12	0	0	63	0	60
O=C(C[n+]1ccccc1)Nc1ccccc1[N+](=O)[O-]	0	0	0	0	-
COc1ccc(-c2cc(=Nc3ccc(C(=O)O)cc3)c3cc(C)ccc3o2)cc1	0	0	41	0	54
COc1ccc(C(=O)Nc2ccc(C3CC3(Cl)Cl)cc2)cc1 (stereo not drawn)	0	0	0	0	-
Cc1ccccc1-c1cccc([C@@H]2C[C@H]3[C@H](CON3C)CN2Cc2cc(Cl)cc(Cl)c2)c1	0	0	0	0	-
CCOc1ccccc1N1CCN(C2=C(NS(=O)(=O)c3cccs3)C(=O)c3ccccc3C2=O)CC1	0	0	57	0	65
COc1ccccc1/C=C/C(=O)OCc1nc2ccccc2c(=O)[nH]1	0	0	0	0	-
CCCc1nc2c(=O)n(C)c(=O)nc-2n(C)n1	0	0	77	0	0	ATG4B confirm=0
Cc1oc(-c2ccc(Cl)cc2)nc1CN1CCC(C(=O)NCCCN2CCOCC2)CC1	0	0	0	0	-
SMILES	MT1-MMP act inh	MPTP inh	ATG4B inh	SKN-1 block	PLA2 counter	others
Cc1cc(C)nc(SCc2ccc(C(=O)N/N=C3\CC(C)CC(C)(C)C3)cc2)n1 (stereo not drawn)	0	0	47	0	0	ATG4B confirm=76
C/C=C/c1ccc(Oc2nnnn2-c2ccc(C(N)=O)cc2)c(OC)c1	0	0	69	0	80
c1ccc(-c2cn(-c3ccccc3)c3ncnc(N4CCCCC4)c23)cc1	0	0	0	0	-
O=C(NCc1csc(-c2cccs2)n1)C1CCCCC1	0	0	0	0	-
CCOc1ccc(-n2c(SCc3ccc(C(=O)OC)o3)nc3c(c2=O)SCC3)cc1	0	0	60	0	77
CC(=O)N1c2c(cc(Br)cc2S(=O)(=O)N2CCCCC2)CC1C (stereo not drawn)	0	0	0	0	-
COc1ccc(C2=NN(C(=O)CCCC(=O)O)C(c3cn(-c4ccccc4)nc3-c3ccccc3)C2)cc1 (stereo not drawn)	0	0	0	0	-
Cc1ccccc1CSc1ccc(-c2ccc3c(c2)OCO3)nn1	0	0	45	0	0
Cc1cc(C(=O)NCC(c2ccco2)N2CCCC2)c2ccccc2n1 (stereo not drawn)	0	0	0	0	-
CC1=Nc2ccccc2/C1=C/c1sc(=S)n(-c2cccc(C(=O)O)c2)c1O	0	0	60	0	85
CCOc1cc(OCC)cc(C(=O)N2CCC[C@H]2C(=O)N2CCC[C@H]2C(=O)N(C)Cc2ccccc2)c1	0	0	-	0	-
Cn1nc(-c2ccccn2)nc2c(=O)n(C)c(=O)nc1-2	0	0	79	0	0	ATG4B confirm=0
N#CCC(=O)c1sccc1-n1cccc1	0	0	0	0	-
CCCCCC(=O)Nc1ccccc1N1CCN(c2ccccc2)CC1	0	0	41	0	0	ATG4B confirm=51
Cc1ccc(N2C(=O)CN(Cc3sccc3C)C2=S)cc1C	0	0	95	0	94
COCCNCCCCOc1ccccc1-c1ccccc1	0	0	0	0	-
CC1CCc2sc(C(=O)N3CCC(C(N)=O)CC3)cc2C1 (stereo not drawn)	0	0	43	0	0	ATG4B confirm=66
CCOc1ccc(NC(=O)CN(C)C(=O)CN2C(=O)c3ccc([N+](=O)[O-])cc3C2=O)cc1OCC	0	0	0	0	-
Cc1c(CNCCc2ccccc2Cl)c(C(=O)O)c(C)n1-c1ccccc1	0	0	0	0	-
O=C(O)COc1ccccc1/C=C1\SC(=S)N(NC(=O)c2ccccc2O)C1=O	0	0	0	0	-
COc1ccc(/C=C2\CCC(C3CCCC3)C2=O)cc1Cn1cccn1 (stereo not drawn)	0	0	68	0	65
Cc1ccc(-n2cccc2/C=C2/C(=N)N3C(=NC2=O)SN=C3S(C)(=O)=O)cc1	0	0	0	0	-
CC(C)(C)OC(=O)N1CCC2(CC1)C(C#N)=C(N)OC1=C2C(=O)CCC1	0	0	0	0	-
CCCCOc1ccc(-c2cn3ccccc3n2)cc1[N+](=O)[O-]	0	0	45	0	0
CC(=O)N1c2c(cc(Br)cc2S(=O)(=O)N2CCN(c3ccccc3F)CC2)CC1C (stereo not drawn)	0	0	55	0	67
CC1=C(C(=O)N2CCCCCC2)CC(CC(=O)NCC2CCCCC2)C(=O)N1Cc1ccc(F)cc1 (stereo not drawn)	0	0	-	0	-
Cc1ccc(C(=O)c2cnc3ccccc3c2-c2ccccc2)cc1	0	0	69	0	82
O=C(NNc1c2ccccc2nc2ccccc12)c1ccc(O)cc1O	0	0	0	0	-
COc1ccccc1N1CCN(S(=O)(=O)c2ccc3nc(-c4ccccc4)[nH]c3c2)CC1	0	0	59	0	58
CON(C)C(=O)CC(CN(Cc1ccccc1)C(=O)OC(C)(C)C)c1ccc(Cl)cc1 (stereo not drawn)	0	0	53	0	79
